A selection: hits, their analogues and other compounds. The true share with any hit is near 3%.
Granule exo inh – LAMP-1 surface exposure blockers, TALL-104 cells – cell-based, flow cytometry, MLPCN library, primary screen. TALL-104 LAMP-1 surface exposure; cells stimulated with thapsigargin and PMA. inhibition, % at 10 µM. 360,000 tested, 0.66% active;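 active = inhibition above about 55%, limit read from the data; inconclusive = no clear call, values can overlap the other calls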
HNF4A DNA FP – change in binding of human HNF4A to DNA, primary screen, biochemical, fluorescence polarization, FITC-DNA; Hepatocyte nuclear factor 4-alpha (Homo sapiens), P41235; 1 h; activity change, % at 10 µM; 360,000 tested, 0.3% active; in the data active = activity change above about 30%, passing the limit was not always enough
Myeloid diff MLP – induction of myeloid progenitor differentiation, primary screen, cell-based, flow cytometry, MLPCN library; 360,000 tested, 1% active; calls only at 10 µM; ER-HoxA9 myeloid progenitors, lysozyme-GFP differentiation;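 active = normalized GFP-positive differentiation at or above the plate's own cutoff, the solvent-only control mean plus 3 SD; inconclusive = no clear call, values can overlap the other calls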;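 also: cells exposed to compound for four days before flow analysis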
SENP1 FRET inh – human SENP1 catalytic domain inhibitors, primary screen, biochemical, FRET, uHTS. Sentrin-specific protease 1 (Homo sapiens), Q9P0U3. recombinant SENP1 catalytic domain, CyPet-SUMO1-YPet FRET cleavage. inhibition, % at 10 µM. 360,000 tested, 0.21% active. AID 624204, 2012;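 active = inhibition at least 30% at 10 µM, raw YFP signal under a set limit, fluorescence ratio 0.5 to 1.5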;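 also: 0% = enzyme with DMSO and 100% = no enzyme wells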
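Assay system – human recombinant His6-tagged SENP1 catalytic domain enzyme · Input – SENP1 enzyme, 20 pM final · Buffer or medium – Tris pH 8 buffer plus EDTA, NaCl, BME, BSA, NP40, catalase · Schedule – 50 min reaction at room temperature · Technique – FRET read of cyan and yellow fluorescence · Control set – no-enzyme wells low, DMSO-plus-enzyme wells high control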
DSG3 Ab inh – inhibitors of pemphigus antibody binding to DSG3, primary screen, biochemical, bead-based, flow cytometry, scFv-GFP. Desmoglein-3 (Homo sapiens), P32926. DSG3-coupled beads, scFv-anti-DSG3-GFP binding; active compounds read low. binding (percent of control), % at 10 µM. 310,000 tested, 0.48% active. AID 588358, 2011;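 active = binding more than 3 SD below its plate's average and above zero; inconclusive = below that plate limit but binding exactly zero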;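 also: hits lower antibody fragment binding to DSG3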
Target sequence (P32926 whole entry, looked up, the tested form may be a part): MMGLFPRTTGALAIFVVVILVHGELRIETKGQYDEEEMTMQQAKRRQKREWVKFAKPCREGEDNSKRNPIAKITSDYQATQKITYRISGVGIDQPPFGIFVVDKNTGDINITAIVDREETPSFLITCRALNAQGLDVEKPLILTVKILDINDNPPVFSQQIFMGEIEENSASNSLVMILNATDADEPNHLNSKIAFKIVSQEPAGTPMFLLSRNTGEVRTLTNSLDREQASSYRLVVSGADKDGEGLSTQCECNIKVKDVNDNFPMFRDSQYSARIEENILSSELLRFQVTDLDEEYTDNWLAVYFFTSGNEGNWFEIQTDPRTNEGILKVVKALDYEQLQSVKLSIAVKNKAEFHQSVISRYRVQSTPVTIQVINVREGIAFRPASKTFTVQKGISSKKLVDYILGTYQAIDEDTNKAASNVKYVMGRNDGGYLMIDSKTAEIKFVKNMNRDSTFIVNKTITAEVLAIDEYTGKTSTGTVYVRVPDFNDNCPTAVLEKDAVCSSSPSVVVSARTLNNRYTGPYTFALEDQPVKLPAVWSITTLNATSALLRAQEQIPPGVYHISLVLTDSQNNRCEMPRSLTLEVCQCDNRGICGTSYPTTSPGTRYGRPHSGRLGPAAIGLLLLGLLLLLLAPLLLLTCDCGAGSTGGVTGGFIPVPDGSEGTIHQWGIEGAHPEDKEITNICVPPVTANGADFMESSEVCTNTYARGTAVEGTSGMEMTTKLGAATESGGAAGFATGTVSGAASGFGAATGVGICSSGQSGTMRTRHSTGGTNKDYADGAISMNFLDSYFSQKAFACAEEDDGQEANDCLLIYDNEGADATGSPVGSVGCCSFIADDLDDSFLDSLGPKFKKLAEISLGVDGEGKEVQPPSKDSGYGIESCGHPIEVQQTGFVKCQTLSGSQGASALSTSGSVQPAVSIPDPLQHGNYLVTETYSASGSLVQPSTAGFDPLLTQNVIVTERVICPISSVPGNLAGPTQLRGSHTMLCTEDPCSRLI
H9c2 protect – cardioprotection against H2O2-induced cell death, primary screen, uHTS, H9c2 cells, ATPLite luminescence; H9c2 cardiomyocytes, H2O2 injury protection, 2 h; protection from H2O2 cell death, % at 20 µM; 360,000 tested, 0.63% active; AID 588492, 2011;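 active = compounds giving at least 50% protection of heart cells from peroxide-induced death in the single-dose screen, raw or plate-pattern-corrected value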;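 also: 0% = DMSO wells with peroxide and 100% = DMSO wells without peroxide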
* hit, by the source's call; i = inactive; u = inconclusive; x = no result shown; + = active, no number.

SMILES	Granule exo inh	HNF4A DNA FP	Myeloid diff MLP	SENP1 FRET inh	DSG3 Ab inh	H9c2 protect
O=C(Nc1nccs1)c1cn(-c2ccccc2)nc1-c1ccncc1	-4.7	-3.6	+	-0.4	86.1	18.8
CC1CCC2C(=O)N(c3cccc(C(=O)Nc4ccccc4Cl)c3)C(=O)C2C1 (centres undefined)	3.8	1.3	i	2.8	100.7	5.3
COC(=O)C1C2CC3c4[nH]c5cc(OC)ccc5c4CCN3CC2CC(O)C1OC (centres undefined)	-2.1	8.0	i	-22.9	x	-0.9
CCc1nnc(NC(=O)CSc2ccc(-c3ccc(-n4cccn4)cc3)nn2)s1	-4.1	0.0	i	-2.6	77.4*	-6.9
COc1ccc(/C=C/C(=O)NC(=S)Nc2cc([N+](=O)[O-])ccc2O)cc1OC	3.4	-30.6	i	1.5	85.3*	-3.3
COc1ccc(CN(C(=O)/C=C/c2ccco2)C2CCS(=O)(=O)C2)cc1OC (centres undefined)	0.8	5.3	i	1.1	x	1.6
CCOC(=O)CNC(=O)N1CCCC(Cc2ccccc2)(C(=O)OCC)C1 (centres undefined)	1.9	14.1	i	-4.1	112.8	1.2
CCCn1c(=N)n(CC(O)COc2ccc(C)cc2)c2ccccc21 (centres undefined)	26.1	0.5	i	-0.8	110.7	-4.7
O=C(Cn1c(=O)sc2ccccc21)NCc1ccccn1	25.6	6.9	+	1.3	104.5	-2.9
COc1ccc(C(=O)Nc2nnc(Cc3cccs3)s2)cc1OC	5.5	2.0	+	-6.5	99.6	12.6
CSc1nsc(/C=C/Nc2ccc(F)cc2F)c1C#N	-3.7	42.1*	+	-20.1	79.2	3.1
Cc1noc(/C=C/N(C)C)c1S(=O)(=O)N1CCCC(C(=O)Nc2ccccc2F)C1 (centres undefined)	-1.6	2.8	+	-1.4	107.2	-1.9
c1ccc2c(c1)Cn1nc(Cc3nc4c(s3)CCCC4)nc1-2	-5.3	-1.6	i	-1.6	107.3	-1.5
COc1ccc(CC(=O)NC(C)c2nnc(SCCOc3ccc(OC)cc3)n2C)cc1 (centres undefined)	-0.9	-2.7	+	1.0	105.7	-0.9
Brc1ccc(-c2csc(N3CCCCCC3)n2)cc1	-3.2	1.1	i	3.1	111.8	-12.1
Cc1nn(-c2ccccc2)c(C)c1/C=N/NC(=O)c1cc(-c2ccccc2)n[nH]1	18.0	4.6	u	0.7	106.1	75.3*
CCOC(=O)c1cnc2c(C)cccc2c1NCCc1ccc(OC)c(OC)c1	-2.4	2.3	i	-1.6	x	-8.9
Cc1cccc(Oc2nc3ccccn3c(=O)c2/C=C(\C#N)C(=O)NC2CCS(=O)(=O)C2)c1C (centres undefined)	67.7*	-1.6	i	-23.9	x	9.3
C=CC(=O)N1C/C(=C/c2ccccc2)C(=O)/C(=C\c2ccccc2)C1	70.7*	-0.1	u	-1.8	89.9	-15.9
COc1cccc(C(=O)C(C#N)=C(SC)SC)c1	70.2*	-1.6	i	0.4	107.2	-16.8
Clc1ccc(-c2nnc(Sc3nc4ccccc4o3)c3ccccc23)cc1	0.0	-2.3	i	0.0	96.0	3.6
Nc1ccc2ncccc2c1	-2.0	1.8	i	0.8	96.7	4.1
CCC(C)[C@@H](NC(=O)OC(C)(C)C)c1nnc(S(=O)(=O)Cc2cccc(C)c2)o1 (some centres undefined)	80.6*	-2.8	i	2.0	100.0	-44.3
COc1ccc2c(c1)CC/C(=C\c1ccc(C)o1)C2=O	31.2	13.4	x	-9.9	x	-10.3
N#Cc1ccc(C(C(=O)NC2CCCCC2)n2c(=O)c(-c3cc4ccccc4[nH]3)nc3ccccc32)cc1 (centres undefined)	3.2	2.0	+	-18.1	x	x
SMILES	Granule exo inh	HNF4A DNA FP	Myeloid diff MLP	SENP1 FRET inh	DSG3 Ab inh	H9c2 protect
COCCCN(C(=O)C1=COCCO1)c1c(N)n(Cc2ccccc2)c(=O)[nH]c1=O	-10.2	0.0	i	-23.4	107.1	-0.8
CCN(C[C@H]1N[C@@](CC)(C(=O)OC)[C@H]2C(=O)N(Cc3ccccc3)C(=O)[C@@H]12)C(=O)Nc1ccc(C(F)(F)F)cc1	-6.2	-2.1	i	1.2	95.5	-11.7
COc1cc(-c2cnc3c(NC=O)cc(-c4cccc(NC(C)=O)c4)cn23)cc(OC)c1OC	17.7	5.4	u	-7.3	x	53.6*
Cc1ccc2c(c1)CCCN2CC(=O)Nc1cc(S(=O)(=O)N2CCCC2)ccc1Cl	-1.1	12.3	+	-9.7	98.5	-7.8
Oc1ccc(/C=N/Nc2ccnc3cc(Cl)ccc23)c(O)c1O	-1.3	5.9	i	39.5	92.7*	37.0
Nc1ccc(Nc2ccccc2N)cc1	3.1	-28.1	i	-22.6	90.0	3.6
Oc1c(C(c2ccc(Cl)cc2)N2CCCC2)cc(Cl)c2cccnc12 (centres undefined)	3.1	-3.7	i	2.9	98.3	72.4*
CCCCNc1ccc2c(c1)C1CC2CCN1C(=O)OCc1ccccc1 (centres undefined)	0.1	-2.0	i	0.8	92.8	-8.4
CCOC(=O)C1=C(COC(=O)/C=C/c2ccco2)NC(=O)NC1C (centres undefined)	0.9	-19.1	i	0.2	92.9	5.0
Cc1cccc2cc(C#N)c(SCC(=O)Nc3ccccc3N3CCOCC3)nc12	2.0	3.5	+	-8.7	99.8	-5.3
COC1CCCN(C(=O)c2cccc(OC3CCN(S(=O)(=O)N(C)C)CC3)c2)C1 (centres undefined)	-2.7	2.7	i	0.9	x	-6.6
Cc1ccccc1NC(=O)CSc1ccc(-c2ccc(-n3cccn3)cc2)nn1	-6.5	0.6	i	0.7	98.5	-5.7
O=C(N/N=C/c1cn(-c2ccccc2)nc1-c1cc2ccccc2o1)c1cccnc1	74.8*	0.0	i	-3.4	87.2	35.2
O=C(/C=C/c1ccccc1)Nc1nc(-c2ccncc2)cs1	15.2	2.9	i	2.3	x	6.6
COc1ccc(OC2C(=O)N(CCc3ccc(OC)c(OC)c3)C2c2ccc3c(c2)OCO3)cc1 (centres undefined)	0.3	-0.8	i	-1.1	101.7	3.9
O=C1/C(=C/C=C/c2ccco2)SC(=S)N1NS(=O)(=O)c1ccccc1	-5.4	-58.0	i	11.7	51.1*	2.8
Cc1nc(SCC(=O)NCCN2C(=O)CSC2=O)nc(C)c1C	-2.3	-2.4	i	0.4	91.5	-4.1

Screening results as filed in PubChem BioAssay.
